Source: PubChem BioAssay (Sanford-Burnham Center for Chemical Genomics)
mIAP inh: inhibitors of mouse IAP, primary screen, biochemical, luminescence, uHTS; purified mouse IAP, CDP-Star luminescence, 30 min; inhibition, % at 10 µM; 0.2% of 330,000 active;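 active means inhibition of at least 40% at 10 µM in the primary screen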
bIAP inh: bovine intestinal alkaline phosphatase inhibitors, primary screen, selectivity assay for TNAP inhibitor project, biochemical, bovine IAP, CDP-star luminescence | alkaline phosphatase, intestinal [Bos taurus] | purified bovine IAP, 30 min | inhibition, % at 20 µM | 190,000 tested, under 10 active | AID 1019, 2008;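 active means over 50% inhibition of intestinal alkaline phosphatase at 20 µM in the single-dose screen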
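Assay system: bovine IAP enzyme; medium: DEA buffer 100 mM, pH 9.8, with MgCl2 1.0 mM, ZnCl2 0.02 mM; doses: 20 µM single dose; incubation: enzyme reaction for 30 min at room temperature; detection: CDP-star luminescence signal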
mIAP act: activators of mouse IAP, primary screen, biochemical, luminescence, uHTS. muIAP, CDP-Star luminescence, 30 min; hits give high values; 1 = vehicle-only enzyme signal, 0 = enzyme-free wells. intestinal alkaline phosphatase [Mus musculus]. 0.24% of 330,000 active. activation factor at 10 µM;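 active means activation factor of at least 2 at 20 µM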
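Assay system: mouse IAP enzyme; reagent: chemiluminescent substrate CDP-Star; dosing: test compounds delivered from DMSO solution; schedule: 30 min at room temperature; measured by: luminescence from enzymatic CDP-Star hydrolysis; controls: DMSO-only wells and no-enzyme negative control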
hIAP inh: human IAP inhibitors, primary screen, biochemical, luminescence, uHTS | purified IAP, CDP-Star luminescence, 30 min | AID 2544, 2010 | 0.12% of 330,000 active | inhibition, % at 10 µM;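 active means inhibition reaching a set limit with compound at 10 µM in the primary screen, cut at about 35% in these data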
Target sequence (P09923 whole entry, looked up): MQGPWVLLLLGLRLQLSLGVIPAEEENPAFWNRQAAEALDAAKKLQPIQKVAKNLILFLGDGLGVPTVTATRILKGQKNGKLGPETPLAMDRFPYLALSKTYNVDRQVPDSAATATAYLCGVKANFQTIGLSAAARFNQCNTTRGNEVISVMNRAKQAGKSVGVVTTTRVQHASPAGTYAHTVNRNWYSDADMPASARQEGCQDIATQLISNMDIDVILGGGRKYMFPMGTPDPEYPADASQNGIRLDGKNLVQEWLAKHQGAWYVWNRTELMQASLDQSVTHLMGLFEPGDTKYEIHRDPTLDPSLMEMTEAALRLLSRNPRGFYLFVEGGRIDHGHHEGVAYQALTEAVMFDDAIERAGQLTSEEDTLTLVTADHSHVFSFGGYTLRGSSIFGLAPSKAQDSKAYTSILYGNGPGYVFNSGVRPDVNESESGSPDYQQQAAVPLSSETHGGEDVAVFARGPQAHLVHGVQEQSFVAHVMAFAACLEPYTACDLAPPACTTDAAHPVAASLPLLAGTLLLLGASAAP
bIAP act: bovine intestinal alkaline phosphatase activators, primary screen, biochemical, bovine IAP, CDP-star luminescence; activation factor at 20 µM; AID 1016, 2008; alkaline phosphatase, intestinal [Bos taurus]; 0.17% of 200,000 active; purified bovine IAP, 30 min; hits give high values; fold of DMSO-control signal, blank-subtracted;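 active means activation factor of 2 or more at 20 µM, a signal rise over negative controls twice the positive control's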
hIAP act: human IAP activators, primary screen, biochemical, luminescence, uHTS; Intestinal-type alkaline phosphatase (Homo sapiens), P09923; purified human IAP, CDP-Star luminescence, 30 min; hits give high values; 1 = vehicle-only enzyme, 0 = enzyme-free background; activation factor at 10 µM; 0.16% of 330,000 active; AID 2524, 2010;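 active means activation factor of the enzyme at least 2-fold when tested at 20 µM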
hIAP act confirm: human IAP activators, confirmation, biochemical, luminescence, single concentration, uHTS hits. 10% of 880 active. shares compounds with hIAP act. activation (%Activity, negative = activation), % at 8.3 µM. purified IAP, CDP-Star luminescence, 30 min; hits give low values;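 active means at least twofold enzyme activation in any of six single-dose repeats, which the averaged readout prints as negative percent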
Large screens that a line does not name were inactive (follow-up assays come after a bar, where shown). Only some compounds are listed: those with a hit (about 0.72% of all), similar ones and a draw of the others.

CC1=NN(c2nc3ccccc3[nH]2)C(=O)/C1=C/N(C)C	hIAP act 2.3 | hIAP act confirm -57
COc1ccc(CCNC(=O)c2cc(-c3ccc(C)cc3O)n[nH]2)cc1OC	hIAP act 2.1 | hIAP act confirm inactive
CC1=C(C(=O)OCc2ccccc2)C(c2ccc(N(C)C)cc2)NC(=O)N1 (stereo unspecified)	bIAP act 2.8
Cc1ccc(N2C(=O)CS/C2=C(\C(Cl)=C(Cl)Cl)[N+](=O)[O-])cc1	mIAP inh 41.9
O=C1CC(c2ccccc2)n2nc(NC(=O)c3ccccn3)nc2N1 (stereo unspecified)	hIAP act 2.37 | hIAP act confirm inactive
CCCOc1ccc(C(=O)NCC(c2ccco2)N(C)C)cc1OC (stereo unspecified)	none
CC1CCCCC1NCC(=O)NCc1ccc(F)cc1 (stereo unspecified)	none
CCOC1=C/C(=C/c2c(N)n3nc(S(=O)(=O)CC)sc3nc2=O)C=CC1=O	hIAP inh 37 | hIAP act confirm inactive
CCCCCCN1C=CC(=C/C=C(\C#N)C(=O)OCC)C=C1	hIAP inh 44 | hIAP act confirm inactive
COc1cc(NC(=O)CN(c2ccc(C)cc2)S(=O)(=O)c2c(C)noc2C)cc(OC)c1	none (no result: bIAP inh, bIAP act)
COc1ccccc1CNC(=O)CN(c1ccc(C)cc1)S(=O)(=O)c1c(C)noc1C	hIAP inh 38 (no result: bIAP inh, bIAP act) | hIAP act confirm inactive
N#CC1=C2SCN(c3ccccc3)CN2C(=O)CC1c1cccs1 (stereo unspecified)	none
Cc1ccc(C(=O)NCc2ccc(Cl)cc2)cc1S(=O)(=O)N1CCCCC1	none (no result: bIAP inh, bIAP act)
Cn1c(CNC(=O)CCNC(=O)c2cccc(F)c2)cc(=O)n(C)c1=O	hIAP inh 37.9 (no result: bIAP inh, bIAP act) | hIAP act confirm inactive
O=C(O)c1ccc(Cl)c(S(=O)(=O)Nc2cccc(C(=O)Nc3cccc(C(F)(F)F)c3)c2)c1	none
O=C(CCNS(=O)(=O)c1ccc2[nH]c(=O)oc2c1)NCc1ccccc1	none (no result: bIAP inh, bIAP act)
COc1cccc(N2CC(O)=C(c3nc4ccccc4c(=O)[nH]3)C2=N)c1	hIAP act 2.1 | hIAP act confirm inactive
CC(C(=O)NCCc1ccccc1)N1c2cccc3cccc(c23)S1(=O)=O (stereo unspecified)	none (no result: bIAP inh, bIAP act)
COc1ccc(Cl)cc1-c1n[nH]c(=S)n1Cc1ccccc1	mIAP inh 42 (no result: bIAP inh, bIAP act)
COC(=O)CSCC(=O)Nc1nnc(-c2ccccc2C)s1	none
COc1ccc(C(=O)N=C2CCC(C#N)=C3c4cc(OC)c(OC)cc4CCN23)cc1	hIAP act 2.1 | hIAP act confirm inactive
O=C(N/N=C/c1c(O)ccc2ccccc12)c1[nH]ncc1Br	hIAP act 2.2 | hIAP act confirm inactive
O=C(CN1CCN(S(=O)(=O)c2ccccc2)CC1)N1CCCCC1	none (no result: bIAP inh, bIAP act)
Cn1ccnc1SCc1ccc(Cl)cc1Cl	hIAP act 2.2 (no result: bIAP inh, bIAP act) | hIAP act confirm inactive
C#CCOCCOCCOCCNc1nc(N2CCN(C(=O)CCCCCCCCCCNC(=O)[C@H](CO)n3cc(CCCCCN)nn3)CC2)nc(N2CCN(C(=O)CCCCCCCCCCNC(=O)[C@H](CCCN=C(N)N)n3cc(C[C@@H](C)CC)nn3)CC2)n1	none (no result: bIAP inh, bIAP act)
Cc1cccc(NC(=O)CCc2ccc(C)o2)c1	hIAP inh 37 | hIAP act confirm inactive
COC(=O)c1ccc2c(c1)N(C)S(=O)(=O)c1cnc(SCC(=O)C(C)(C)C)nc1-2	none (no result: bIAP inh, bIAP act)
CCOc1ccc(/C=N/NC(=O)c2[nH]ncc2Br)c(O)c1	hIAP act 2.1 | hIAP act confirm -294
CSc1cccc(NC(=O)Nc2nc3c(C)cccc3s2)c1	mIAP act 2.1 (no result: bIAP inh, bIAP act)
O=C(Cn1ccnc1)c1ccc(O)c(O)c1	hIAP inh 40.6 (no result: bIAP inh, bIAP act) | hIAP act confirm inactive
CCN(CC(=O)NC(c1ccccc1)c1ccccc1)Cc1nc2ccccc2c(=O)[nH]1	bIAP act 2.4, hIAP act 2.1 | hIAP act confirm inactive
CC(C)(C)c1cccc(C2(O)C(=O)c3ccccc3C2=O)c1O	hIAP inh 58.1 (no result: bIAP inh, bIAP act) | hIAP act confirm inactive
COc1ccc(OC)c(C(=O)NC(CC(N)=O)c2ccc(NCc3ccccn3)c([N+](=O)[O-])c2)c1 (stereo unspecified)	none (no result: bIAP inh, bIAP act)
CCCC(CCC)C(=O)NCCN1CCOCC1	hIAP inh 39 | hIAP act confirm inactive
Cc1ccc(OCc2cc(C(=O)NC(C)Cc3cccc(C)n3)no2)cn1 (stereo unspecified)	none (no result: bIAP inh, bIAP act)
COc1ccc(C(C(=O)NC2CCCC2)N(Cc2ccc(F)cc2)C(=O)c2ccn[nH]2)cc1OC (stereo unspecified)	bIAP act 2.1
O=C(CC1C[C@H](C(=O)N2CCCCC2)[C@@]2(CCc3ccccc3)c3[nH]c4ccccc4c3CCN2C1=O)NCCCn1ccnc1 (stereo partly specified)	none (no result: bIAP inh, bIAP act)
NC(=O)c1nc(-c2cccs2)nc2c1[nH]c(=O)n2-c1ccc(F)cc1	hIAP act 2.33 | hIAP act confirm inactive
O=c1c2ccccc2nc(N/N=C/c2c(O)ccc3ccccc23)n1O	hIAP act 2.03 | hIAP act confirm -53.7
O=C(NNc1ncnc2c1cnn2-c1cccc(Cl)c1)c1ccco1	hIAP act 3.4 (no result: bIAP inh, bIAP act) | hIAP act confirm inactive
O=c1[nH]c(SCc2ccc([N+](=O)[O-])cc2)nc2[nH]ncc12	none
CCC(C)(C)NC(=O)C(c1ccccc1F)N(C(=O)c1ccn[nH]1)c1ccccc1 (stereo unspecified)	none
CCOC(=O)c1c(S(=O)(=O)Nc2ccc(F)cc2C)c(C)n(C)c1C	none (no result: bIAP inh, bIAP act)
Cc1ccc(S(=O)(=O)Nc2cccc(/C=C/C(=O)O)c2)cc1	none
O=C(NCCCN1CCOCC1)c1ccc2c(c1)N(Cc1cccc(Cl)c1)C(=O)CS2	none (no result: bIAP inh, bIAP act)
COc1ccc(C(=O)O)cc1S(=O)(=O)N1CCN(Cc2ccc3c(c2)OCO3)CC1	none (no result: bIAP inh, bIAP act)
COC(=O)[C@H](C)N(Cc1ccc(Cl)c(Cl)c1)S(=O)(=O)CCN1CCCC1	none (no result: bIAP inh, hIAP inh, bIAP act, hIAP act)
Cc1ccc(-n2ncc3c(NNC(=O)c4ccco4)ncnc32)cc1C	hIAP act 2.5 (no result: bIAP inh, bIAP act) | hIAP act confirm inactive
O=C(NNC(=O)c1nc2ccccc2[nH]1)OCc1ccccc1	hIAP act 2.6 (no result: bIAP inh, bIAP act) | hIAP act confirm inactive
CCc1ccc(NC(=S)NC2CC3CCCC(C2)N3Cc2cccs2)cc1 (stereo unspecified)	mIAP act 5.7
CSc1ccccc1NC(=S)NCc1ccc(Cl)cc1	hIAP inh 40.0 (no result: bIAP inh, bIAP act) | hIAP act confirm inactive
Cc1cccc(C)c1Nc1ncnc(N)c1[N+](=O)[O-]	none
O=C(CCNS(=O)(=O)c1ccccc1C(F)(F)F)NNC(=O)c1csc(N2CCOCC2)n1	hIAP act 2.1 (no result: bIAP inh, bIAP act) | hIAP act confirm inactive
Cn1c(O)c(N=NC(=O)Cn2c(C(F)(F)F)nc3ccccc32)c2ccccc21	none
Cc1cc(C)c(O)c(-c2cc(C(=O)NCCc3ccc(S(N)(=O)=O)cc3)[nH]n2)c1	none (no result: bIAP inh, bIAP act)
